Converted amounts (≈) assume the structure as drawn.
Columns and labels:
[1] = Solubility of the compound in phosphate buffered saline; format: physicochemical
Method in brief: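 Solubility measured in PBS buffer, reported in µg/mL.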

Rattus norvegicus [2] = test: AUC (0 to 24 hrs) in rat at 100 mg/kg, sc; format: ADME, organism-based, Plasma; set-up: time < 24 hr, dose 100 mg/kg, route subcutaneous; conditions: in vivo
[3] = Cmax in rat at 100 mg/kg, sc; format: ADME, organism-based; set-up: dose 100 mg/kg, route subcutaneous; conditions: in vivo
[4] = Tmax in rat at 100 mg/kg, sc; format: ADME, organism-based; set-up: dose 100 mg/kg, route subcutaneous; conditions: in vivo
Rattus norvegicus [5] = test: AUC (0 to 24 hrs) in rat at 70 mg/kg, sc; format: ADME, organism-based, Plasma; set-up: time < 24 hr, dose 70 mg/kg, route subcutaneous; conditions: in vivo
[6] = Cmax in rat at 70 mg/kg, sc; format: ADME, organism-based; set-up: dose 70 mg/kg, route subcutaneous; conditions: in vivo
[7] = Tmax in rat at 70 mg/kg, sc; format: ADME, organism-based; set-up: dose 70 mg/kg, route subcutaneous; conditions: in vivo

solubility [1] | Structure (SMILES) | further results
1.6 µg/mL (≈ 3 µM) | O=C1COc2c(Cl)cc(Cl)cc2N1Cc1nnc(CCc2ccc(Cl)cc2)n1CCC(F)(F)F | –
2.2 µg/mL (≈ 4.25 µM) | O=C1COc2c(cc(Cl)cc2[N+](=O)[O-])N1Cc1nnc(-c2ccc(Cl)cn2)n1CCC(F)(F)F | –
1 µg/mL (≈ 2.16 µM) | CCCn1c(CN2C(=O)COc3c2cc(Cl)cc3[N+](=O)[O-])nnc1-c1ccc(Cl)cn1 | –
2 µg/mL (≈ 4.52 µM) | CCCn1c(CN2C(=O)COc3c2cc(C)cc3[N+](=O)[O-])nnc1-c1ccc(Cl)cn1 | –
1.1 µg/mL (≈ 2.67 µM) | CCCn1c(CN2C(=O)COc3c(C)cc(C)cc32)nnc1-c1ccc(Cl)cn1 | –
64 µg/mL (≈ 170 µM) | CCCn1c(CN2C(=O)COc3c(C)cc(C)cc32)nnc1-c1ccccn1 | AUC (Rattus norvegicus [2]): 16.2 µM·h; Cmax [3]: 1050 nM; Tmax [4]: 8 h
80 µg/mL (≈ 181 µM) | CCCn1c(CN2C(=O)COc3c2cc(Cl)cc3[N+](=O)[O-])nnc1-c1ncccc1C | –
19 µg/mL (≈ 45.6 µM) | CCCn1c(CN2C(=O)COc3c(C)cc(C)cc32)nnc1[C@@H]1C[C@H]1c1ccccc1 | –
23 µg/mL (≈ 53.4 µM) | CCCn1c(CN2C(=O)COc3c(C)cc(C)cc32)nnc1[C@@H]1CCc2ccccc2C1 | –
35 µg/mL (≈ 84 µM) | CCCn1c(CN2C(=O)COc3c(C)cc(C)cc32)nnc1C1Cc2ccccc2C1 | AUC (Rattus norvegicus [5]): 61.6 µM·h; Cmax [6]: 3500 nM; Tmax [7]: 24 h

— ChEMBL document CHEMBL1777714, “Optimization of triazoles as novel and potent nonphlorizin SGLT2 inhibitors” (Bioorg Med Chem Lett, 2011)
